From PubChem BioAssay
Sampled rows, rich in hits. Any-hit rate of the full collection: about 4.3%.
SMARCA2 activ – SMARCA2 function activation, primary screen; activation, % at 9.1 µM; actives 1% (n = 370,000); MG213 cells, MMTV-luciferase reporter, dexamethasone, overnight; in the data active means activation above about 7.8%
Hep lipid drop – modulators of hepatic lipid droplet formation; AML12 mouse hepatocytes, oleate lipid droplets, BODIPY imaging; inhibition, % at 6.5 µM; actives 0.4% (n = 240,000);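 active means lipid droplet intensity inhibited by at least 50%, with more than 500 cells counted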
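System: AML12 hepatocytes (mouse). Probe or stimulus: oleic acid at 100 µM to induce lipid droplet formation. Times: overnight treatment with compound plus oleate. Detection: Image-based BODIPY and DAPI two-channel analysis. Evaluation: percent inhibition of filter-corrected integrated lipid droplet intensity per well.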
AHR act – activators of human aryl hydrocarbon receptor | AID 2796 | actives 2.5% (n = 320,000) | activation, % at 5 µM | AHR-responsive luciferase reporter cells, luminescence; in the data active means activation above about 47%
Target sequence (P35869 whole entry, looked up): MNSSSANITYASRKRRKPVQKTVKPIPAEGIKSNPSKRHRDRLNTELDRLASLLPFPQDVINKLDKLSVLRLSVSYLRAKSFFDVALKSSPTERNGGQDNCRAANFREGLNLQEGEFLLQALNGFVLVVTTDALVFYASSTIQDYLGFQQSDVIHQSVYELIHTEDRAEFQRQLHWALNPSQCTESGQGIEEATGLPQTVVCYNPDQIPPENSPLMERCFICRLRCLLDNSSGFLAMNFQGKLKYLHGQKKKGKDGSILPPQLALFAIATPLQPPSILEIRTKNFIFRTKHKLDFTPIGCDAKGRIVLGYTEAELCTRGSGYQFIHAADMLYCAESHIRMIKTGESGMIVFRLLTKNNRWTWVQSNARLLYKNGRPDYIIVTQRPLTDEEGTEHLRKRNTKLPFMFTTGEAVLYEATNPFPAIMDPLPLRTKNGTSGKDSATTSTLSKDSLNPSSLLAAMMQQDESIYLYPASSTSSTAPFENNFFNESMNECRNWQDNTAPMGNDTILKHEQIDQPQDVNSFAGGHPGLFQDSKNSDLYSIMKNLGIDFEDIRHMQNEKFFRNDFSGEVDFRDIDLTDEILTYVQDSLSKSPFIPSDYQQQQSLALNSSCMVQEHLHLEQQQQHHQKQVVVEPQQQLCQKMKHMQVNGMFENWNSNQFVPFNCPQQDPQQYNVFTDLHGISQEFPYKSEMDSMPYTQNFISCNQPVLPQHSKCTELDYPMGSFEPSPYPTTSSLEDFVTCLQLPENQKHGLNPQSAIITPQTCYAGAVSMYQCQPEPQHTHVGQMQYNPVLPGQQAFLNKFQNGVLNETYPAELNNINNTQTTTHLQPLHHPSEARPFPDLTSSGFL
SR-BI DiI inh – mouse SR-BI HDL lipid transfer inhibition; actives 0.96% (n = 320,000); inhibition, % at 12.5 µM; AID 488896; Q61009; ldlA[mSR-BI] CHO cells, DiI-HDL uptake fluorescence, 3 h;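 active means mean replicate inhibition of at least 70% and a set share of replicates each scoring 70 or more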
Yeast superoxide – yeast age-related superoxide inhibition as caloric restriction mimetic | S. cerevisiae aged cells, superoxide DHE fluorescence; hits give low values | superoxide response (% of plate mean), % at 10 µM | actives 0.18% (n = 330,000) | AID 2690;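 active means superoxide response under a set limit, about three screen SD below normal, cut at about 65% in these data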;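 further: yeast aged for seven days with compound at 30 °C before DHE staining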
SR-BI uptake up – SR-BI HDL lipid transfer activation | actives 0.096% (n = 320,000) | activation, % at 12.5 µM | AID 504775 | CHO ldlA[mSR-BI] cells, DiI-HDL uptake fluorescence, 3 h; 100 = double the neutral-control signal;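 active means mean replicate activation of at least 60% and every replicate at or above 60%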
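Material: SR-BI-overexpressing, LDLR-lacking CHO cells; schedule: compound exposure 3 h, 37 °C; reagent: DiI-labelled HDL at 10 µg/mL final; technique: bottom-read fluorescence, 550/595 nm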
Numbers stand for hits; i = inactive; nt = no result given.

SMILES	SMARCA2 activ	Hep lipid drop	AHR act	SR-BI DiI inh	Yeast superoxide	SR-BI uptake up
COC(=O)c1cc(NC(=S)Nc2cc(Cl)cc(Cl)c2)cc(C(=O)OC)c1	i	i	i	86	i	i
CC1=[N+](CC(=O)c2ccccc2)CCn2cccc21	i	i	47	i	i	i
CNCCCOc1ccc(C(C)(C)c2ccccc2)cc1	nt	i	nt	nt	nt	nt
O=C(O)c1cccc(N/N=C/c2cn(-c3ccccc3)nc2-c2cccs2)c1	i	i	54	i	i	i
Cc1ccc(Sc2cnn(-c3ccccc3)c(=O)c2Cl)cc1	i	nt	60.8	i	i	i
O=C1C(Nc2ccccc2)=C2CCCC=C2N1c1ccccc1	i	i	i	78.8	i	i
Cc1ccccc1CN1CCCCC(NC(=O)C2CCCC2)C1=O (configuration not stated)	i	nt	nt	nt	nt	nt
CCN(CC)S(=O)(=O)c1ccc(NC(=O)c2cccs2)cc1	i	i	i	i	i	i
c1ccc(C2=Nc3ccccc3OC2)cc1	i	i	i	i	i	i
CSc1ccccc1NC(=O)CN(Cc1ccccc1)S(C)(=O)=O	i	i	i	75	i	i
COC(=O)N/N=C/c1cc(Cl)c(OCc2ccc(F)cc2)c(OC)c1	i	i	i	i	i	i
COc1ccc2oc(C(=O)Nc3ccc(C)cn3)c(C)c2c1	i	nt	75	i	i	i
O=C(c1ccc(CS(=O)Cc2ccccc2Cl)o1)N1CCN(c2ccccn2)CC1 (configuration not stated)	i	i	i	i	i	i
COc1ccc(OC)c(CN(CC(F)(F)F)S(=O)(=O)c2ccccc2Br)c1	i	nt	nt	nt	nt	nt
O=C(Cc1c(F)cccc1Cl)NNC(=O)Nc1ccc2c(c1)OCO2	i	i	53	i	i	nt
COc1ccccc1CCn1cnc(-c2ccc(Br)cc2)c1CC(C)C	i	nt	nt	nt	nt	nt
Cc1cc(C)cc(NC(=O)Nc2ccc3ccccc3n2)c1	i	i	56	i	i	i
Oc1[nH]c2ccccc2c1N=Nc1ccccc1F	i	i	54	i	i	i
O=C(NCCCn1ccnc1)c1ccc(Cl)c(Cl)c1	i	i	50.5	i	i	i
Cc1c(NC(=O)CSc2ccc(Cl)cc2)cccc1-c1nc2cc(Cl)ccc2o1	i	i	96.7	i	i	i
CCc1ccc(NC(=O)CCc2c(C)nn(-c3ccc(N4CCCCC4)nn3)c2C)cc1	i	i	i	80.9	i	i
CCOc1ccc(-n2c(SCC(=O)c3ccccc3Cl)nnc2-c2ccncc2)cc1	i	nt	nt	nt	nt	nt
COc1ccc(C)cc1NC(=O)c1cccc(-c2ccc(OC(C)=O)cc2)c1	i	i	i	76.9	i	i
O=C(NCc1ccccc1)OC1CC2CC1[C@H]1CCCCN1C2 (some centres not stated)	i	nt	nt	nt	nt	nt
O=C(Nc1cccc(C(F)(F)F)c1)c1cc2ncc(Br)cn2n1	i	i	i	i	i	i
SMILES	SMARCA2 activ	Hep lipid drop	AHR act	SR-BI DiI inh	Yeast superoxide	SR-BI uptake up
COC(=O)C1=C(C)N(Cc2ccc(Br)cc2)C(=S)NC1c1cccc(F)c1 (configuration not stated)	i	nt	nt	nt	nt	nt
O=C(Nc1cccc(NC(=O)c2cccc(F)c2)n1)c1cccc(F)c1	i	i	i	87	i	i
C(=N\Nc1ccccn1)/c1c[nH]c2ccccc12	i	i	48	i	i	i
O=C(N/N=C/c1ccc(F)cc1)c1ccccc1	i	i	i	i	i	i
CCOC(=O)CSc1nnc2c3ccccc3n(CC)c2n1	i	i	i	i	i	i
C[C@@H]1CCN(C2CC2)S(=O)(=O)c2ccc(N3CCC[C@@H]3CO)cc2O1	i	nt	nt	nt	nt	nt
CC(OC(=O)c1ccc(Cl)nc1)C(=O)NC1CCCC1 (configuration not stated)	i	nt	i	i	i	412.1
CCCC(=O)OC12CCCN(C1)/C(=C/c1ccc(C#N)cc1)C2 (configuration not stated)	i	nt	nt	nt	nt	nt
Cc1cccn2c(=O)c3cc(C(=O)NCCN4CCOCC4)c(=N)n(CCCN4CCOCC4)c3nc12	i	i	i	nt	i	nt
O=C(Nc1ccc(C(F)(F)F)cc1)OC1CC2CC1[C@H]1CCCCN1[C@H]2Cc1ccccc1 (some centres not stated)	i	nt	nt	nt	nt	nt
COC(=O)[C@H](Cc1ccccc1)N1CC=CS1(=O)=O	i	nt	nt	nt	nt	nt
COc1ccccc1C1(O)CCN(CC(=O)Nc2nc(-c3ccccc3)cs2)CC1	i	89	i	i	i	i
O=C(Nc1cc2c3c(c1)C1CCCC1CN3CC1CCCC21)c1ccccc1 (configuration not stated)	i	nt	i	79.9	i	i
Cc1ccc2c(c1)/C(=C/c1ccccc1F)C(=O)N2	i	i	68	i	i	i
O=C(CSc1nnc(-c2cccc(Cl)c2)n1Cc1ccco1)c1ccc(F)cc1	i	nt	nt	nt	nt	nt
CSc1nnc(C)c(/C=C/Nc2ccc(Cl)cc2)n1	i	nt	50	i	i	i
COc1ccc(-n2cnc3ccccc32)cc1	i	i	i	i	i	i
COc1ccc(CCNC(=O)c2c(O)c3ccccc3[nH]c2=O)cc1OC	i	i	nt	i	i	i
CCOc1ccccc1NC(=O)CC1Nc2ccccc2NC1=O (configuration not stated)	i	i	78	nt	i	nt
CC(=O)N1CCN(C(=O)c2ccc(CNC(=O)c3cccc(Br)c3)cc2)CC1	i	nt	nt	nt	nt	nt
COc1ccccc1C(=O)N/N=C(\C)CC(=O)Nc1ccc2c(c1)OCCO2	i	i	i	i	i	i
O=C(Nc1nnc(-c2cccs2)s1)c1cccc(F)c1	i	i	55.9	i	i	i
OC1(c2cccc(C(F)(F)F)c2)CCN(c2ncnc3c2[nH]c2ccccc23)CC1	i	nt	54	i	i	i
CN(C)CC(=O)N[C@@H]1C=C[C@@H](CC(=O)NCCN2CCCCC2)O[C@@H]1CO	7.8	nt	nt	nt	nt	nt
O=C(CSc1nccn1-c1ccc(Cl)cc1)Nc1ccc2c(c1)OCO2	i	nt	53	i	i	i
SMILES	SMARCA2 activ	Hep lipid drop	AHR act	SR-BI DiI inh	Yeast superoxide	SR-BI uptake up
O=S1(=O)N[C@H](Cc2ccccc2)COc2cc(N3CCCC3)ccc21	i	nt	nt	nt	nt	nt
COc1ccc(-c2cc(C(=O)NN=Cc3ccccc3F)[nH]n2)cc1	i	nt	nt	nt	nt	nt
O=C(N/N=C/c1cccc([N+](=O)[O-])c1)c1cnccn1	i	i	53.7	i	i	i
O=C(N/N=C/c1sc2ccccc2c1O)c1cccc2ccccc12	i	i	i	106	i	i
COC(=O)C1=C(C)N(Cc2ccc(C(F)(F)F)cc2)C(=NCc2ccccc2)NC1c1ccc(C(F)(F)F)cc1 (configuration not stated)	i	nt	nt	nt	nt	nt
CCOC(=O)c1cnn(-c2ccccn2)c1N	7.9	nt	i	i	i	i
